Screening data as filed in PubChem BioAssay.
UHRF1 MBD2 ctr: blocks human UHRF1 binding to methylated DNA | Q96T88 | inhibition, % at 4.4 µM | 370,000 compounds, 0.75% hits | UHRF1 binding to methylated oligo, TR-FRET; in the data active = inhibition above about 21%;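 also: UHRF1 SRA domain binding a hemimethylated CpG hairpin DNA probe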
MBD2 DNA inh: blocks human MBD2 binding to methylated DNA | Q9UBB5 | TR-FRET, MBD2 binding to methylated oligonucleotide | inhibition, % at 4.4 µM | 370,000 compounds, 0.31% hits | AID 686964; in the data active = inhibition above about 13%
TCR CD3 inh: blocks the human TCR-CD3 interaction. 360,000 compounds, 0.37% hits. AID 651800. inhibition, % at 9.4 µM. TAMRA-labeled TCR probe fluorescence, biochemical; in the data active = inhibition above about 19%;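 also: recombinant mutant TCR 2C K166C tagged with TAMRA read by polarization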
ASAP1 GAP inh: ASAP1 ArfGAP inhibition | Q9ULH1 | ASAP1-stimulated ARF1 GTP hydrolysis, GDP FP detection | inhibition, % at 16.5 µM | 360,000 compounds, 0.19% hits | AID 624377; in the data active = inhibition above about 25%
Target sequence (Q9ULH1 325-724 limits assumed): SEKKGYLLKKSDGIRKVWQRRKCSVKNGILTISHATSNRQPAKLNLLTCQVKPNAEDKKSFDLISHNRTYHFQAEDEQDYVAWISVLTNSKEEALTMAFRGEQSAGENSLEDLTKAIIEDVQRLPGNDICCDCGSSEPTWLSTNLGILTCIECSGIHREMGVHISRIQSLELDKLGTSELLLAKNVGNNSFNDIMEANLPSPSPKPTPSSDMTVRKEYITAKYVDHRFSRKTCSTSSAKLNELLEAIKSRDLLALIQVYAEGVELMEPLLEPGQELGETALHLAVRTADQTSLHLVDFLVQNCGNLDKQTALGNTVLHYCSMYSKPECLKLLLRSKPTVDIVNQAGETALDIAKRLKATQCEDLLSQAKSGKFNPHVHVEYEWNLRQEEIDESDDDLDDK
LEDGF integ inh: blocks HIV-1 LEDGF/p75-dependent DNA integration. TR-FRET IN-LEDGF/p75 DNA integration, Eu/Cy5. 370,000 compounds, 0.64% hits. inhibition, % at 3.7 µM. AID 743269;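 active = inhibition above the screen-wide mean plus 3 SD, cut at about 13% in these data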;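 also: signal is the Cy5 over europium emission ratio at 671 and 618 nm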
ARFGAP1 inhibitor: rat ARFGAP1 inhibition; 360,000 compounds, 0.26% hits; Q62848; inhibition, % at 16.5 µM; Arfgap1-stimulated ARF1 GTP hydrolysis, GDP FP detection; AID 651572;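 active = inhibition above a per-plate limit, mean inhibition of low control wells plus 3 SD, cut at about 25% in these data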
Target sequence (Q62848 1-136 limits assumed): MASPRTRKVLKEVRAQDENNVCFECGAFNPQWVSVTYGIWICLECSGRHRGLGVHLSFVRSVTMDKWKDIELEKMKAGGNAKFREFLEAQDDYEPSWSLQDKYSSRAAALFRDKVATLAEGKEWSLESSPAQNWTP
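Material – truncated rat Arfgap1 GAP domain · Buffer or medium – HEPES-based buffer, pH 7.5 · Reagent – human ARF1(Δ1-17)-GTP substrate · Dosing – 16.5 µM single point, 1.26% DMSO · Schedule – GTP hydrolysis reaction 2 h at 25 °C · Technique – GDP detection by fluorescence polarization · Benchmarks – No-Arfgap1 wells (100%) versus DMSO full-reaction wells (0%) · Repeats – single replicate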
Large screens that a line does not name were inactive. Hits are enriched below; roughly 2% of the tested compounds scored in any of these assays.

Cn1c(CNC(=O)CNC(=O)c2ccccc2)cc(=O)n(C)c1=O	none
Cc1nn(Cc2ccc(C(=O)NN)o2)c(C)c1Cl	none
c1cc(N2CCOCC2)ccc1-c1ccc2nncn2c1	none
O=C(CCc1ccc(O)c(O)c1)N/N=C/c1ccc2c(c1)OCO2	UHRF1 MBD2 ctr 21.2, LEDGF integ inh 33.0
CCOc1ccccc1C1CC(=O)Nc2cc3c(cc21)OCCO3 (configuration not stated)	UHRF1 MBD2 ctr 23
COc1ccc(N2Cc3ccccc3/C2=N\C(=O)Nc2ccccc2)cc1	UHRF1 MBD2 ctr 22
O=C(Nc1ccc(OC(F)F)cc1)c1ncc(Cl)c(Cl)c1Cl	UHRF1 MBD2 ctr 24
C/C(=N\Nc1ccc(Cl)c(C(=O)O)c1)c1cc2ccccc2o1	UHRF1 MBD2 ctr 30.9
Cc1cccc(C(=O)NCC(=O)NC(C)CCc2ccccc2)c1 (configuration not stated)	UHRF1 MBD2 ctr 22
C[C@@H]1CN([C@@H](C)CO)C(=O)c2cc(NC(=O)c3ccccc3)ccc2O[C@@H](C)CCCCO[C@@H]1CN(C)S(=O)(=O)c1ccc(F)cc1	UHRF1 MBD2 ctr 21
Cc1ccc(S(=O)(=O)n2cccc2C)cc1	none
Cc1[nH][nH]c(=O)c1C(c1ccc(-c2ccc(C(=O)O)cc2)o1)c1c(C)[nH][nH]c1=O	ARFGAP1 inhibitor 28
COCCN1CC(CNC(=O)c2cc(COc3ccc(C)c(C)c3)on2)CC1=O (configuration not stated)	UHRF1 MBD2 ctr 21
Cc1ccccc1NC(=O)C(C)OC(=O)C1CCCO1 (configuration not stated)	none
O=C(CN(Cc1ccccc1)S(=O)(=O)c1ccc(F)cc1)NCCC1=CCCCC1	none
Cc1nc(N(C)C)c2sc(=S)n(C)c2n1	UHRF1 MBD2 ctr 27
Cn1c(CN2CCCC2)c(C#N)c2ccccc21	UHRF1 MBD2 ctr 65
O=C(O)c1[nH]c2ccccc2c1C(c1cc(Cl)cc([N+](=O)[O-])c1O)c1c(C(=O)O)[nH]c2ccccc12	LEDGF integ inh 14
O=C(c1cnn2c(C(F)F)cc(C3CC3)nc12)N1CCCC1	none
CCc1ccc(NC(=S)Nc2ccc3[nH]c(=O)[nH]c3c2)cc1	none
CC[n+]1ccc(/C=C2\Sc3ccccc3N2CCCS(=O)(=O)[O-])c2ccccc21	none
COc1ccc(CC(=O)Nc2nc3ccccc3[nH]2)cc1	none
CC1(C)c2[nH]c3ccccc3c2C[C@@H]2C(=O)N(c3cc(F)ccc3F)C(=O)N21	ASAP1 GAP inh 27.5
Cc1cc(O)c2c(c1)C(=O)c1cccc(O)c1C2=O	none
CCOC(=O)C1=C(O)/C(=C\c2cccs2)N=C1C	none
CCCN(CCO)CCCc1ccccc1	LEDGF integ inh 88.6
CCCCN(C(=O)COc1ccc(F)cc1)c1c(N)n(CC(C)C)c(=O)[nH]c1=O	none
COC(=O)C1=C(C)N(Cc2ccc(C(F)(F)F)cc2)C(=NCc2ccccc2)NC1c1cccc(F)c1 (configuration not stated)	none
CC(C)C(NC(=O)Nc1ccccc1)C(=O)Nc1cccc(S(=O)(=O)N(C)C)c1 (configuration not stated)	none
O=C1[C@H]2C[C@@]3(n4ccc5ccccc54)c4ccccc4N(S(=O)(=O)c4ccccc4)[C@H]3N2C(=O)CN1Cc1ccccc1	none (no result: TCR CD3 inh, ASAP1 GAP inh, ARFGAP1 inhibitor)
CCN(CC)S(=O)(=O)c1ccc(N2CCOCC2)c(NC(=O)c2ccc(F)cc2)c1	none
Cc1ccc(S(=O)(=O)N2CCN(C(C)C(=O)N3CCCc4ccccc43)CC2)cc1 (configuration not stated)	UHRF1 MBD2 ctr 27
COc1c(C)cccc1C(=O)Nc1ccc(N2CCN(C(=O)c3ccccc3C)CC2)cc1	UHRF1 MBD2 ctr 27
CCOc1cc(C(=O)Nc2ccc3c(c2)OCO3)ccc1OC(F)F	UHRF1 MBD2 ctr 23
CCN(C(=O)COC(=O)c1cc([N+](=O)[O-])ccc1N1CCOCC1)C1CCCCC1	UHRF1 MBD2 ctr 26.3
CC(=O)c1cc(-c2cc(C(F)(F)F)cc(C(F)(F)F)c2)c(=O)n2c1CCC2	none (no result: TCR CD3 inh, ASAP1 GAP inh, ARFGAP1 inhibitor)
CCCCc1nc(Cl)c(C#N)c2c1CCC2	none
COc1cc(NC(=O)CN2C(=O)COc3ccccc32)cc(OC)c1	UHRF1 MBD2 ctr 21
CCCn1nnc(NC(=O)/C=C/c2ccco2)n1	none
Oc1c(Br)cc(Br)c2cccnc12	none
C[C@@H]1CCCCO[C@@H](CN(C)C(=O)CCC(F)(F)F)[C@@H](C)CN([C@H](C)CO)C(=O)c2cc(NS(=O)(=O)c3cccs3)ccc2O1	UHRF1 MBD2 ctr 22
Cc1ccc(-c2n[nH]c(=S)c3ccccc23)cc1	UHRF1 MBD2 ctr 40.1
O=C(Nc1cccc(NC(=O)c2ccc([N+](=O)[O-])o2)c1)c1ccco1	none
CCOc1ccc(CNCCc2ccc(S(N)(=O)=O)cc2)cc1	none
Brc1ccc(-c2nc3ccc(Br)cn3c2Cc2ccccc2)cc1	UHRF1 MBD2 ctr 20.9
CCCN(C(=O)CSc1nnc(-c2ccc3c(c2)OCO3)o1)C1CCS(=O)(=O)C1 (configuration not stated)	none
Cc1nnc(NN2CCOCC2)[nH]c1=O	none
COC(=O)c1cccc(N2C(=O)C[C@](Sc3ccc(OC)cc3)(C(=O)N3CCOCC3)[C@H]2c2ccc(OC)cc2)c1	none (no result: TCR CD3 inh, ASAP1 GAP inh, ARFGAP1 inhibitor)
Cc1ccc(Cc2c(-c3ccc(C)cc3)nc3cc(C)ccn23)cc1	UHRF1 MBD2 ctr 23
CCCCCCOc1ccc(N2C(=O)CC(N3CCC(C(=O)OCC)CC3)C2=O)cc1 (configuration not stated)	UHRF1 MBD2 ctr 43
C=CC#CC[N+]1(CC#Cc2ccccc2)CCOCC1	MBD2 DNA inh 20.3, ASAP1 GAP inh 86.8, ARFGAP1 inhibitor 96.7
COc1ccc(C2(C(=O)Nc3ccc(S(=O)(=O)Nc4nc(C)cc(C)n4)cc3)CCCC2)cc1OC	UHRF1 MBD2 ctr 42.8
COC(=O)c1ccc(CSc2nc(-c3ccccc3)cs2)o1	UHRF1 MBD2 ctr 21
CCn1nc(C)c(C2C(C#N)=C(N)OC3=C2C(=O)CCC3)c1C (configuration not stated)	none
COC(=O)[C@]12C[C@H](CC(=O)N3CCCC3)C(=O)N(Cc3ccc(Cl)cc3Cl)C1=C[C@H](C(C)(C)C)O[C@@H]2C	none (no result: TCR CD3 inh, ASAP1 GAP inh, ARFGAP1 inhibitor)
O=C(C1=C(O)C(=O)N(CCOCCO)C1c1cccs1)c1cccs1 (configuration not stated)	UHRF1 MBD2 ctr 56
COc1cccc(C(=O)Nc2ccccc2-c2ccccc2)c1	UHRF1 MBD2 ctr 21.9
